{"data": "Measured values of several laboratories", "target": "Serine/threonine-protein kinase MARK1 (MARK1, Homo sapiens, UniProt Q9P0L2)", "note": "Lines come from different studies, so protocols differ."}
{"SMILES": "COc1ccc2oc(-c3ccc4nc(N)oc4c3)c/c(=N\\c3ccccc3NC(=O)CCN)c2c1", "assay": "binding", "setting": "1 µM", "endpoint": "remaining binding", "result": "103%"}
{"SMILES": "CCCCC(=O)Nc1ccc(-c2ccc3ncn(CCC)c(=O)c3c2)cn1", "assay": "binding, competition with immobilised ligand", "setting": "0.5 µM", "endpoint": "remaining binding", "result": "81%"}
{"SMILES": "C[C@H]1CC[C@H](n2c3cnccc3c3cnc(Nc4ccc5c(n4)CCN(C(=O)CO)C5)nc32)CC1", "assay": "cell-free assay", "setting": "1 µM", "endpoint": "remaining signal", "result": "66%"}
{"SMILES": "CO[C@@H]1[C@H](N(C)C(=O)c2ccccc2)C[C@H]2O[C@]1(C)n1c3ccccc3c3c4c(c5c6ccccc6n2c5c31)C(=O)NC4", "assay": "enzyme activity, inhibitor", "setting": "1 µM", "endpoint": "inhibition", "result": "96%"}
{"SMILES": "Cc1ccc(NC(=O)c2ccnc(C(F)(F)F)c2)cc1-c1cc(OCCO)nc(N2CCOCC2)c1", "assay": "binding", "setting": "1 µM", "endpoint": "remaining binding", "result": "100%"}
{"SMILES": "C#Cc1cc(-c2cc(Nc3nc(N[C@@H](C)c4ccc(F)cn4)ncc3Cl)n[nH]2)ccc1C=O", "assay": "enzyme activity, inhibitor", "setting": "0.2 µM", "endpoint": "inhibition", "result": "8.26%"}
{"SMILES": "C1=C/COCc2cc(ccc2OCCN2CCCC2)Nc2nccc(n2)-c2cccc(c2)COC/1", "assay": "binding", "setting": "0.1 µM", "endpoint": "remaining binding", "result": "100%"}
{"SMILES": "CC#CC(=O)N1CCC[C@H]1c1nc(-c2ccc(C(=O)Nc3ccccn3)cc2)c2c(N)nccn12", "assay": "enzyme activity, inhibitor", "setting": "1 µM", "endpoint": "inhibition", "result": "10%"}
